As a reminder, the IC50 is the point on the concentration scale where inhibition reaches its midpoint. Higher therefore signals lower potency.

Active and inactive are the calls of the source. The calls are words filed in the database; no cut-off is given here.

The nature of data set [1]: Toxicity against human erythrocytes assessed as potentiation of heme-induced hemolysis at 10 uM in presence of heme. It counts as cell-based. Particulars: erythrocyte. The essentials:
(§1)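 Washed fresh human erythrocytes (0.5% in PBS, pH 7.4) were used. Heme, either 0–20 µM with 10 µM drug or 10 µM with various drug concentrations, was preincubated 10 min in PBS, then cells were added. Plates were shaken 2 h at 37°C and read at 630 nm. Percent hemolysis was calculated relative to a cells-only control. Error bars are SD.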

The nature of data set [2]: Toxicity against human erythrocytes assessed as heme-induced hemolysis up to 30 uM in absence of heme. Format: cell-based. Conditions: erythrocyte. The essentials:
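Fresh heparinized human donor erythrocytes, washed six times in PBS, pH 7.4, used as a 0.5% suspension. Drugs up to 30 µM without heme were tested. Hemolysis was followed by turbidity at 630 nm, with a cells-only well taken as 0% hemolysis.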

The nature of data set [3]: Inhibition of beta-hematin formation after 16 hrs.
Data set [4] is described as follows: Binding affinity to heme in phosphate buffer at pH 7.4 by Hills plot.
For another data set, the system named is Plasmodium falciparum. As to the kind of experiment: Antimalarial activity against chloroquine-sensitive Plasmodium falciparum D6 infected in human erythrocytes after 48 hrs. It counts as functional, organism-based. Particulars: D6, 48 h. Summed up: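 Human erythrocytes infected with chloroquine-sensitive P. falciparum clone D6, mainly rings, at 4% parasitemia and 5% hematocrit. Cultured in RPMI 1640 with 10% human AB serum, with serial drug dilutions in triplicate. Incubated 48 h at 37°C in a candle jar. Parasitized cells per 10,000 counted on Giemsa-stained thin smears. Inhibition vs drug-free control was plotted, and IC50 (µM) read graphically.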

A short description of data set [5]: Binding affinity to heme in HEPES buffer at pH 7.4 upto 60 uM after 30 mins by Jobs plot.
Data set [6] in a line: Binding affinity to heme in HEPES buffer at pH 7.4 upto 20 uM after 30 mins by Jobs plot. The essentials: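 Continuous-variation (Job's) method: drug and heme mixed in 40% DMSO buffered with 20 mM HEPES, pH 7.4, at a constant combined final concentration of 10 µM. Mixtures were held 30 min at room temperature (25°C). Differential absorbance at 400 nm was taken as the mixture absorbance minus the summed heme and drug absorbances. Three independent experiments, mean ± SEM.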

Data set [7] is described as follows: Toxicity against human erythrocytes assessed as potentiation of heme-induced hemolysis in presence of variable concentration of heme. It counts as cell-based. Particulars: erythrocyte. Summed up:
as §1

Data set [8] can be described thus: Binding affinity to heme in HEPES buffer at pH 7.4 after 30 mins by Jobs plot. The essentials:
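Continuous-variation (Job's) plot: drug–heme mixtures in 40% DMSO buffered with 20 mM HEPES, pH 7.4, total heme plus drug held at 10 µM. Incubated 30 min at room temperature (25°C). Differential absorbance at 400 nm was taken as mixture minus summed heme and drug absorbance. Mean ± SEM of three independent experiments.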

With `COc1cc(NC(C)CCCN)c2nc(C(C)(C)C)ccc2c1` (centres undefined), the Activity result in data set [1] is listed as “Dose-dependent effect”; in [2] it was “Not Active”. Besides, the IC50 stood at 2900 nM in data set [3] and 100 nM with Plasmodium falciparum. Besides, the Ka in data set [4] worked out at 0.61 ×10⁵ /M. The outcome in [5] was Active.

Turning to `CCN(CC)CCCC(C)Nc1ccnc2cc(Cl)ccc12` (centres undefined) [CHLOROQUINE], the Activity entry in data set [1] is on record as “Dose-dependent effect”; in data set [2], “Not Active”. Also, in [6], the result was Active.

On to `COc1cc(NC(C)CCCN)c2ncccc2c1` (centres undefined) [PRIMAQUINE], for which the Activity result in data set [7], in [1] and in data set [2] was “Not Active” in each case. Besides, the outcome in data set [8] and in data set [4] was inactive.
